# Reference: ChEMBL document CHEMBL1125376, “Class III antiarrhythmic activity of novel substituted 4-[(methylsulfonyl)amino]benzamides and sulfonamides” (J Med Chem, 1992)
# “And” between values parts separate entries of the source, which are not always exact repeats. Equal values may be shown once.
# How the values were obtained:
# [1] = species on record: Canis familiaris; assay: Effect on the transmembrane potential of dog Purkinje fibers paced at a basic cycle length of stimulation of 300 ms, repolarization time to -60 mV at 0.3 uM concentration; format: functional; details: Canis lupus familiaris, Purkinje fiber
# How it was run: (§1)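 Purkinje fiber bundles were taken from pentobarbital-anesthetized mongrel dogs. They were superfused at 37.5-38.0 °C with Tyrode's (mM: NaCl 138, KCl 4, CaCl2 2, NaHCO3 24, MgCl2 0.5, Na2HPO4 1.8, dextrose 5) gassed with 95% O2-5% CO2, pH 7.3-7.4. Stimulation used 2.0 ms pulses at twice threshold. Fibers were equilibrated ≥1 h before drug. Action potentials were recorded at 4-6 sites and averaged per fiber.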
# [2] = system: Canis familiaris; assay: Prodrug ventricular fibrillation threshold(VFT) in open-chest anesthetized dogs(Control = 8+/-1) at a dose of 2.5 mg/kg iv; format: functional, Canis lupus familiaris, Cardiac ventricle
# [3] = (§2) Maximum rate of depolarization of the upstroke of the action potential at 3 uM
# How it was run: (§3)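 Purkinje fiber bundles from pentobarbital-anesthetized mongrel dogs, superfused at 37.5-38.0 °C with Tyrode's solution (95% O2-5% CO2, pH 7.3-7.4). Stimulation with 2.0 ms square pulses at 2× threshold. Fibers equilibrated at least 1 h before drug. Action potentials recorded at four to six sites, control vs drug, and averaged per fiber.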
# [4] = as §2; how it was run: as §3; remark: listed apart in the source
# [5] = species on record: Canis familiaris; assay: Effect on the transmembrane potential of dog Purkinje fibers paced at a basic cycle length of stimulation of 1000 ms, repolarization time to -60 mV at 3 uM; format: functional; details: Canis lupus familiaris, Purkinje fiber; how it was run: as §1
# [6] = species on record: Canis familiaris; assay: Effect on transmembrane potential of dog Purkinje fibers paced at a basic cycle length of stimulation of 300 ms, repolarization time to -60 mV at 3 uM; format: functional; details: Canis lupus familiaris, Purkinje fiber; how it was run: as §1
# [7] = species on record: Canis familiaris; assay: Effect on the transmembrane potential of dog Purkinje fibers paced at a basic cycle length of stimulation of 1000 ms, repolarization time to -60 mV at 0.3 uM concentration; format: functional; details: Canis lupus familiaris, Purkinje fiber; how it was run: as §1
# [8] = system: Canis familiaris; assay: Effect on mean arterial pressure, after intravenous administration in open-chest anesthetized dogs at dose of 2.5 mg/kg; format: functional, Canis lupus familiaris, Artery
# [9] = system: Canis familiaris; assay: Effect on heart rate, after intravenous administration in open-chest anesthetized dogs at dose of 2.5 mg/kg; format: functional, Canis lupus familiaris
# [10] = species on record: Canis familiaris; assay: Effect on the transmembrane potential of dog Purkinje fibers paced at a basic cycle length of stimulation of 1000 ms, repolarization time to -60 mV; format: functional; details: Canis lupus familiaris; Purkinje fiber; how it was run: as §1
# [11] = system: Canis familiaris; assay: Effect on ventricular effective refractory period, after intravenous administration in open-chest anesthetized dogs at dose of 5.0 mg/kg; format: functional, Canis lupus familiaris, Cardiac ventricle
# How it was run: (§4)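 Mongrel dogs, pentobarbital-anesthetized (30 mg/kg iv plus 5 mg/kg per h), open chest. Compound given iv. Atrial and ventricular effective refractory periods and conduction times measured during pacing at 300 ms, along with heart rate and mean arterial pressure. Two doses per compound, chosen from dose-response runs. Values are % change from predrug, mean ± SE.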
# [12] = system: Canis familiaris; assay: Effect on atrial effective refractory period, after intravenous administration in open-chest anesthetized dogs at dose of 2.5 mg/kg; format: functional, Canis lupus familiaris, Cardiac atrium
# [13] = system: Canis familiaris; assay: Effect on ventricular conduction time, after intravenous administration in open-chest anesthetized dogs at dose of 5.0 mg/kg; format: functional, Canis lupus familiaris, Cardiac ventricle
# [14] = species on record: Canis familiaris; assay: Effect on the transmembrane potential of dog Purkinje fibers paced at a basic cycle length of stimulation of 300 ms, repolarization time to -60 mV; format: functional; details: Canis lupus familiaris; Purkinje fiber; how it was run: as §1
# [15] = system: Canis familiaris; assay: Effect on mean arterial pressure, after intravenous administration in open-chest anesthetized dogs at dose of 5.0 mg/kg; format: functional, Canis lupus familiaris, Artery
# [16] = system: Canis familiaris; assay: Effect on ventricular conduction time, after intravenous administration in open-chest anesthetized dogs at dose of 2.5 mg/kg; format: functional, Canis lupus familiaris, Cardiac ventricle
# [17] = system: Canis familiaris; assay: Effect on atrial conduction time, after intravenous administration in open-chest anesthetized dogs at dose of 2.5 mg/kg; format: functional, Canis lupus familiaris, Cardiac atrium
# [18] = system: Canis familiaris; assay: Effect on ventricular effective refractory period, after intravenous administration in open-chest anesthetized dogs at dose of 2.5 mg/kg; format: functional, Canis lupus familiaris, Cardiac ventricle; how it was run: as §4
# [19] = system: Canis familiaris; assay: Effect on heart rate, after intravenous administration in open-chest anesthetized dogs at dose of 5.0 mg/kg; format: functional, Canis lupus familiaris
# [20] = system: Canis familiaris; assay: Effect on atrial conduction time, after intravenous administration in open-chest anesthetized dogs at dose of 5.0 mg/kg; format: functional, Canis lupus familiaris, Cardiac atrium
# [21] = system: Canis familiaris; assay: Effect on atrial effective refractory period, after intravenous administration in open-chest anesthetized dogs at dose of 5.0 mg/kg; format: functional, Canis lupus familiaris, Cardiac atrium
# [22] = system: Canis familiaris; assay: Atrial conduction time, after intravenous administration in open-chest anesthetized dogs at dose of 0.05 mg/kg; format: functional, Canis lupus familiaris, Cardiac atrium
# [23] = system: Canis familiaris; assay: Effect on mean arterial pressure, after intravenous administration in open-chest anesthetized dogs at dose of 0.5 mg/kg; format: functional, Canis lupus familiaris, Artery
# [24] = system: Canis familiaris; assay: Effect on ventricular effective refractory period, after intravenous administration in open-chest anesthetized dogs at dose of 0.05 mg/kg; format: functional, Canis lupus familiaris, Cardiac ventricle
# [25] = system: Canis familiaris; assay: Effect on mean arterial pressure, after intravenous administration in open-chest anesthetized dogs at dose of 0.05 mg/kg; format: functional, Canis lupus familiaris, Artery
# [26] = system: Canis familiaris; assay: Effect on ventricular effective refractory period, after intravenous administration in open-chest anesthetized dogs at dose of 0.5 mg/kg; format: functional, Canis lupus familiaris, Cardiac ventricle
# [27] = system: Canis familiaris; assay: Effect on atrial conduction time, after intravenous administration in open-chest anesthetized dogs at dose of 0.5 mg/kg; format: functional, Canis lupus familiaris, Cardiac atrium
# [28] = system: Canis familiaris; assay: Effect on ventricular conduction time, after intravenous administration in open-chest anesthetized dogs at dose of 0.05 mg/kg; format: functional, Canis lupus familiaris, Cardiac ventricle
# [29] = system: Canis familiaris; assay: Effect on heart rate, after intravenous administration in open-chest anesthetized dogs at dose of 0.05 mg/kg; format: functional, Canis lupus familiaris
# [30] = species on record: Canis familiaris; assay: Effect on the transmembrane potential of dog Purkinje fibers paced at a basic cycle length of stimulation of 300 ms, repolarization time to -60 mV, at a concentration of 0.3 uM; format: functional; details: Canis lupus familiaris, Purkinje fiber; how it was run: as §1
# [31] = system: Canis familiaris; assay: Effect on trial effective refractory period, after intravenous administration in open-chest anesthetized dogs at dose of 0.5 mg/kg; format: functional, Canis lupus familiaris
# [32] = system: Canis familiaris; assay: Effect on heart rate, after intravenous administration in open-chest anesthetized dogs at dose of 0.5 mg/kg; format: functional, Canis lupus familiaris
# [33] = system: Canis familiaris; assay: Effect on ventricular conduction time, after intravenous administration in open-chest anesthetized dogs at dose of 0.5 mg/kg; format: functional, Canis lupus familiaris, Cardiac ventricle
# [34] = system: Canis familiaris; assay: Atrial effective refractory period, after intravenous administration in open-chest anesthetized dogs at dose of 0.05 mg/kg; format: functional, Canis lupus familiaris, Cardiac atrium
# [35] = species on record: Canis familiaris; assay: Effect on the transmembrane potential of dog Purkinje fibers paced at a basic cycle length of stimulation of 1000 ms, repolarization time to -60 mV at 3 uM concentration; format: functional; details: Canis lupus familiaris, Purkinje fiber; how it was run: as §1
# [36] = system: Canis familiaris; assay: Effect on atrial conduction time, after intravenous administration in open-chest anesthetized dogs at dose of 1.0 mg/kg; format: functional, Canis lupus familiaris, Cardiac atrium
# [37] = Maximum rate of depolarization of the upstroke of the action potential at 3 uM concentration; set-up: unit not given beside the values; how it was run: as §3
# [38] = system: Canis familiaris; assay: Effect on ventricular effective refractory period, after intravenous administration in open-chest anesthetized dogs at dose of 1.0 mg/kg; format: functional, Canis lupus familiaris, Cardiac ventricle; how it was run: as §4
# [39] = system: Canis familiaris; assay: Effect on mean arterial pressure, after intravenous administration in open-chest anesthetized dogs at dose of 1.0 mg/kg; format: functional, Canis lupus familiaris, Artery
# [40] = system: Canis familiaris; assay: Effect on ventricular conduction time, after intravenous administration in open-chest anesthetized dogs at dose of 1.0 mg/kg; format: functional, Canis lupus familiaris, Cardiac ventricle
# [41] = system: Canis familiaris; assay: Effect on atrial effective refractory period, after intravenous administration in open-chest anesthetized dogs at dose of 1.0 mg/kg; format: functional, Canis lupus familiaris, Cardiac atrium
# [42] = system: Canis familiaris; assay: Effect on heart rate, after intravenous administration in open-chest anesthetized dogs at dose of 1.0 mg/kg; format: functional, Canis lupus familiaris
# [43] = species on record: Canis familiaris; assay: Effect on the transmembrane potential of dog Purkinje fibers paced at a basic cycle length of stimulation of 300 ms, repolarization time to -60 mV at 3 uM concentration; format: functional; details: Canis lupus familiaris, Purkinje fiber; how it was run: as §1
# [44] = system: Canis familiaris; assay: Effect on mean arterial pressure, after intravenous administration in open-chest anesthetized dogs at dose of 0.1 mg/kg; format: functional, Canis lupus familiaris, Artery
# [45] = system: Canis familiaris; assay: Effect on ventricular effective refractory period, after intravenous administration in open-chest anesthetized dogs at dose of 0.1 mg/kg; format: functional, Canis lupus familiaris, Cardiac ventricle
# [46] = species on record: Canis familiaris; assay: Effect on the transmembrane potential of dog Purkinje fibers paced at a basic cycle length of stimulation of 1000 ms, repolarization time to -60 mV, at a concentration of 0.3 uM; format: functional; details: Canis lupus familiaris, Purkinje fiber; how it was run: as §1
# [47] = system: Canis familiaris; assay: Effect on ventricular conduction time, after intravenous administration in open-chest anesthetized dogs at dose of 0.1 mg/kg; format: functional, Canis lupus familiaris, Cardiac ventricle
# [48] = system: Canis familiaris; assay: Effect on atrial effective refractory period, after intravenous administration in open-chest anesthetized dogs at dose of 0.1 mg/kg; format: functional, Canis lupus familiaris, Cardiac atrium
# [49] = system: Canis familiaris; assay: Effect on heart rate, after intravenous administration in open-chest anesthetized dogs at dose of 0.1 mg/kg; format: functional, Canis lupus familiaris
# [50] = system: Canis familiaris; assay: Effect on atrial conduction time, after intravenous administration in open-chest anesthetized dogs at dose of 0.1 mg/kg; format: functional, Canis lupus familiaris, Cardiac atrium
smiles,measurement,setting,value
CN(CCN(C)S(=O)(=O)c1ccc(NS(C)(=O)=O)cc1)c1nc2ccccc2n1C.Cl,APD60,[1],24
same,VFT,[2],8 and 24
same,Vmax,[3],13
same,Vmax,[4],11
same,APD60,[5],57
same,APD60,[6],40
same,APD60,[7],46
CC(C)NCC(O)c1ccc(NS(C)(=O)=O)cc1 (stereo not drawn) [SOTALOL],Change,[8],-16%
same,Change,[9],-27%
same,APD60,[10],56
same,Change,[11],25%
same,Change,[12],42%
same,Change,[13],-1%
same,APD60,[14],18
same,Change,[15],-17%
same,Change,[16],-1%
same,Change,[17],-5%
same,Change,[18],19%
same,Change,[19],-28%
same,Change,[20],-7%
same,Change,[21],57%
CN(CCOc1ccc(NS(C)(=O)=O)cc1)CCc1ccc(NS(C)(=O)=O)cc1 [DOFETILIDE],Change,[22],-4%
same,Change,[23],-2%
same,Change,[24],23%
same,Change,[25],1%
same,Change,[26],27%
same,Change,[27],-9%
same,APD60,[10],67
same,Change,[28],-4%
same,Change,[29],-14%
same,APD60,[14],30
same,APD60,[30],42
same,Change,[31],65%
same,Change,[32],-24%
same,Change,[33],-4%
same,Change,[34],46%
CN(CCN(C)S(=O)(=O)c1ccc(NS(C)(=O)=O)cc1)c1ccc2ccccc2n1,APD60,[10],46
same,APD60,[14],20
CN(CCN(C)c1nc2ccccc2n1C)C(=O)c1ccc(NS(C)(=O)=O)cc1.Cl,APD60,[35],65
same,Change,[36],-1%
same,Change,[11],24%
same,Vmax,[37],-5 and -3
same,Change,[13],-6%
same,Change,[38],10%
same,Change,[39],5%
same,Change,[40],-1%
same,Change,[41],18%
same,Change,[15],-1%
same,Change,[42],-6%
same,Change,[19],-27%
same,Change,[20],-3%
same,Change,[21],44%
same,APD60,[43],17
CNc1nc2ccccc2n1CCN(C)S(=O)(=O)c1ccc(NS(C)(=O)=O)cc1,APD60,[10],47
same,APD60,[14],28
Cc1cccc(CCN2CCC(C(=O)c3ccc(NS(C)(=O)=O)cc3)CC2)n1,Change,[36],1%
same,APD60,[10],53
same,Change,[44],-6%
same,Change,[38],26%
same,Change,[39],-19%
same,Change,[45],20%
same,Change,[40],-2%
same,APD60,[14],21
same,Change,[41],55%
same,APD60,[46],74
same,Change,[47],-3%
same,Change,[48],34%
same,Change,[42],-25%
same,Change,[49],-18%
same,APD60,[30],27
same,Change,[50],1%
CN(CCN(C)S(=O)(=O)c1ccc(NS(C)(=O)=O)cc1)c1ncc2ccccc2n1,APD60,[10],29
same,APD60,[14],18
